Laboratory results reported in ChEMBL document CHEMBL2424631, “The carbonate analogues of 5'-halogenated resiniferatoxin as TRPV1 ligands” (Eur J Med Chem, 2013).

What was measured:
Assay type in all cases: cell-based
[1] = target: T1, Transient receptor potential cation channel subfamily V member 1 (Rattus norvegicus, UniProt O35433); assay: Displacement of [3H]RTX from rat TRPV1 expressed in CHO cells
How it was run: (§1)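 Competitive binding against [3H]RTX on rat or human TRPV1 heterologously expressed in CHO cells. Affinity is reported as Ki, as mean ± SEM of three or more independent experiments.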

[2] = target: Transient receptor potential cation channel subfamily V member 1 (Rattus norvegicus) (UniProt O35433); assay: Agonist activity at rat TRPV1 expressed in CHO cells assessed as stimulation of Ca2+ uptake relative to capsaicin
Transient receptor potential cation channel subfamily V member 1 (Rattus norvegicus), sequence (O35433 whole entry): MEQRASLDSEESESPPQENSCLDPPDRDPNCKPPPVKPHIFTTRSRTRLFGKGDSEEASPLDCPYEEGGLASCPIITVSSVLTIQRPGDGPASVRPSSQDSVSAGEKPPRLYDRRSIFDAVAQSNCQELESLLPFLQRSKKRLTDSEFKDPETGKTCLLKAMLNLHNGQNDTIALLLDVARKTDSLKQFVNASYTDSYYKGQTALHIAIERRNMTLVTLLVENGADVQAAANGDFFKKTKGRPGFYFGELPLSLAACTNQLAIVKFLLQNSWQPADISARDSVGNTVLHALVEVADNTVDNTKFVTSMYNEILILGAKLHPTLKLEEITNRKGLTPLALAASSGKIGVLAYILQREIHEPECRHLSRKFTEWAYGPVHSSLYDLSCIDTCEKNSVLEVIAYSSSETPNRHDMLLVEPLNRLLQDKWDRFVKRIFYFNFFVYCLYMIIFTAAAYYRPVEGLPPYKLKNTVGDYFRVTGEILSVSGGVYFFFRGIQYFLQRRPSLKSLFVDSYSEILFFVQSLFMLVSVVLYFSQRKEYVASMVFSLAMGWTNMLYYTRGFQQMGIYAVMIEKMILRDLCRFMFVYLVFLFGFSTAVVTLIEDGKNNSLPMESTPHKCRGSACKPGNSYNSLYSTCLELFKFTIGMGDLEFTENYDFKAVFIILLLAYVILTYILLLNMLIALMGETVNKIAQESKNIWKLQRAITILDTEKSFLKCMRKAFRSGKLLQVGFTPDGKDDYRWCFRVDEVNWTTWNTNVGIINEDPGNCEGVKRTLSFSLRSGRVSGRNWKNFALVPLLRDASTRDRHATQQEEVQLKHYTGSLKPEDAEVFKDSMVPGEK
How it was run: (§2)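 Functional 45Ca2+ uptake assay in CHO cells heterologously expressing rat or human TRPV1. Agonism is reported as EC50, and as % of the capsaicin response. Antagonism is reported as Ki(ant) against capsaicin-stimulated 45Ca2+ uptake, and as % antagonism of that response. Ki and EC50 are mean ± SEM of three or more independent experiments.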

[3] = target: T1, Transient receptor potential cation channel subfamily V member 1; assay: Agonist activity at rat TRPV1 expressed in CHO cells assessed as stimulation of Ca2+ uptake; how it was run: as §2
[4] = target: T2, Transient receptor potential cation channel subfamily V member 1 (Homo sapiens, UniProt Q8NER1); assay: Displacement of [3H]RTX from human TRPV1 expressed in CHO cells; how it was run: as §1
T2 sequence (Q8NER1 whole entry): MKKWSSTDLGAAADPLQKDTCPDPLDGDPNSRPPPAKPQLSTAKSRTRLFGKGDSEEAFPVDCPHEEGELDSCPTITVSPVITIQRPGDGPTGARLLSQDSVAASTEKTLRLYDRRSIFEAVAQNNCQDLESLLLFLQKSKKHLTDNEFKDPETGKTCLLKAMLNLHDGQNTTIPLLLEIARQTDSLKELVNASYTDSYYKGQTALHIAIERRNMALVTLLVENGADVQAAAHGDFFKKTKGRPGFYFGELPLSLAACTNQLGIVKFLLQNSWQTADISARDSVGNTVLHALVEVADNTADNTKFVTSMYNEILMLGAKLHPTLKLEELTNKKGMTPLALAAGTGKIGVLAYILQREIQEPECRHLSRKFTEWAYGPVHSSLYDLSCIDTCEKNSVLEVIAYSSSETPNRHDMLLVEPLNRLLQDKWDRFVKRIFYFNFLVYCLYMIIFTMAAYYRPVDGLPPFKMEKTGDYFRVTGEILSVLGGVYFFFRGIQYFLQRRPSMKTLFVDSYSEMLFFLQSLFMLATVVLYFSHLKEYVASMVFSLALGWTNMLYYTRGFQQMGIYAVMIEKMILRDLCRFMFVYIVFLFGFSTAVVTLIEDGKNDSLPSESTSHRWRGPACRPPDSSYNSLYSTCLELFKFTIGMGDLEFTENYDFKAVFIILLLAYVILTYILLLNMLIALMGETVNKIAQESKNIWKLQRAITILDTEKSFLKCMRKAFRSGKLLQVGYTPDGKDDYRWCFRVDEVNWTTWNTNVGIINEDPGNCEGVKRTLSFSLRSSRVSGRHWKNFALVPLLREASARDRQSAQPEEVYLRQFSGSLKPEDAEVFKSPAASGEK

[5] = target: T2, Transient receptor potential cation channel subfamily V member 1; assay: Agonist activity at human TRPV1 expressed in CHO cells assessed as stimulation of Ca2+ uptake; how it was run: as §2
[6] = target: Transient receptor potential cation channel subfamily V member 1 (Rattus norvegicus) (UniProt O35433); assay: Ratio of I-RTX Ki to compound Ki for rat TRPV1 expressed in CHO cells
[7] = target: T2, Transient receptor potential cation channel subfamily V member 1; assay: Antagonist activity at human TRPV1 expressed in CHO cells assessed as inhibition of capsaicin-stimulated Ca2+ uptake; how it was run: as §2
[8] = target: T1, Transient receptor potential cation channel subfamily V member 1; assay: Antagonist activity at rat TRPV1 expressed in CHO cells assessed as inhibition of capsaicin-stimulated Ca2+ uptake; how it was run: as §2
[9] = target: Transient receptor potential cation channel subfamily V member 1 (Rattus norvegicus) (UniProt O35433); assay: Partial antagonist activity at rat TRPV1 expressed in CHO cells assessed as inhibition of capsaicin-stimulated Ca2+ uptake measured as residual agonism; details: concentration not given here; how it was run: as §2

T1 sequence (O35433 whole entry): as the sequence (O35433 whole entry) above

Compound | Ki [1] | Activity [2] | EC50 [3] | Ki [4] | EC50 [5] | Ratio Ki [6] | Ki [7] | Ki [8] | inhibition [9]
C=C(C)[C@]12C[C@@H](C)[C@@]34O[C@](Cc5ccccc5)(O[C@@H]1[C@@H]3C=C(COC(=O)Oc1ccc(NS(C)(=O)=O)c(OC)c1)C[C@]1(O)C(=O)C(C)=C[C@@H]41)O2 | 1.28 nM | 89% | 4.62 nM | 82 nM | 16.5 nM | – | – | – | –
C=C(C)[C@]12C[C@@H](C)[C@@]34O[C@](Cc5ccccc5)(O[C@@H]1[C@@H]3C=C(COC(=O)Cc1ccc(O)c(OC)c1)C[C@]1(O)C(=O)C(C)=C[C@@H]41)O2 [RESINIFERATOXIN] | – | – | – | 1.23 nM | 0.92 nM | – | – | – | –
C=C(C)[C@]12C[C@@H](C)[C@@]34O[C@](Cc5ccccc5)(O[C@@H]1[C@@H]3C=C(COC(=O)Oc1cc(Cl)c(N)c(OC)c1)C[C@]1(O)C(=O)C(C)=C[C@@H]41)O2 | 2.5 nM | – | – | 330 nM | – | 5 | 1400 nM | 4.06 nM | –
C=C(C)[C@]12C[C@@H](C)[C@@]34O[C@](Cc5ccccc5)(O[C@@H]1[C@@H]3C=C(COC(=O)Oc1cc(Br)c(N)c(OC)c1)C[C@]1(O)C(=O)C(C)=C[C@@H]41)O2 | 1.83 nM | – | – | 212 nM | – | 5 | 666 nM | 2.46 nM | –
C=C(C)[C@]12C[C@@H](C)[C@@]34O[C@](Cc5ccccc5)(O[C@@H]1[C@@H]3C=C(COC(=O)Oc1cc(F)c(N)c(OC)c1)C[C@]1(O)C(=O)C(C)=C[C@@H]41)O2 | 2.21 nM | 83% | 3.17 nM | 830 nM | 17.9 nM | – | – | – | –
C=C(C)[C@]12C[C@@H](C)[C@@]34O[C@](Cc5ccccc5)(O[C@@H]1[C@@H]3C=C(COC(=O)Oc1cc(I)c(O)c(OC)c1)C[C@]1(O)C(=O)C(C)=C[C@@H]41)O2 | 1.66 nM | – | – | 49 nM | – | 5 | 189 nM | 2.23 nM | –
C=C(C)[C@]12C[C@@H](C)[C@@]34O[C@](Cc5ccccc5)(O[C@@H]1[C@@H]3C=C(COC(=O)Cc1cc(I)c(O)c(OC)c1)C[C@]1(O)C(=O)C(C)=C[C@@H]41)O2 [IODORESINIFERATOXIN] | – | – | – | 11.8 nM | – | – | 5.87 nM | – | –
C=C(C)[C@]12C[C@@H](C)[C@@]34O[C@](Cc5ccccc5)(O[C@@H]1[C@@H]3C=C(COC(=O)Oc1cc(I)c(N)c(OC)c1)C[C@]1(O)C(=O)C(C)=C[C@@H]41)O2 | 3.01 nM | – | – | 990 nM | – | – | 1800 nM | 2.68 nM | –
C=C(C)[C@]12C[C@@H](C)[C@@]34O[C@](Cc5ccccc5)(O[C@@H]1[C@@H]3C=C(COC(=O)Oc1cc(F)c(O)c(OC)c1)C[C@]1(O)C(=O)C(C)=C[C@@H]41)O2 | 1.17 nM | – | 4.97 nM | 138 nM | 16.3 nM | – | – | – | –
C=C(C)[C@]12C[C@@H](C)[C@@]34O[C@](Cc5ccccc5)(O[C@@H]1[C@@H]3C=C(COC(=O)Oc1cc(Cl)c(O)c(OC)c1)C[C@]1(O)C(=O)C(C)=C[C@@H]41)O2 | 1.64 nM | 13% | – | 50 nM | 183 nM | – | 451 nM | 21.3 nM | –
C=C(C)[C@]12C[C@@H](C)[C@@]34O[C@](Cc5ccccc5)(O[C@@H]1[C@@H]3C=C(COC(=O)Oc1cc(Br)c(O)c(OC)c1)C[C@]1(O)C(=O)C(C)=C[C@@H]41)O2 | 1.64 nM | – | – | 33.3 nM | – | 2 | 512 nM | 5.2 nM | 13%
C=C(C)[C@]12C[C@@H](C)[C@@]34O[C@](Cc5ccccc5)(O[C@@H]1[C@@H]3C=C(COC(=O)Oc1ccc(N)c(OC)c1)C[C@]1(O)C(=O)C(C)=C[C@@H]41)O2 | 0.58 nM | – | 1.84 nM | 140 nM | 6.28 nM | – | – | – | –
